Laboratory results from ChEMBL document CHEMBL1149292, “A rational utilization of high-throughput screening affords selective, orally bioavailable 1-benzyl-3-carboxyazetidine sphingosine-1-phosphate-1 receptor agonists” (J Med Chem, 2004).
pIC50: −log10 of the molar value.

Columns and labels:
Rattus norvegicus [1] = test: Decrease in peripheral blood lymphocyts in Lewis rat at 10 mg/kg, po after 24 hrs relative to control; assay type: functional; design: scale not given: the % may be the effect or the level left
In short: (§1)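 Rat oral dose-titration at 1–30 mpk po. Peripheral blood lymphocyte counts and plasma compound concentrations determined 24 h postdose.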

[2] = Plasma concentration in femoral artery cannulated Lewis rat at 3 mg/kg, po after 32 hrs; assay type: ADME, organism-based; design: dose 3 mg/kg, route oral
In short: (§2)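 Femoral artery cannulated Lewis rats (n = 3) got a single 3 mpk oral dose. Compound plasma concentration (nM) was measured serially over time up to 72 h postdose. Peripheral blood lymphocyte counts were taken in parallel at the same time points. The same animals were later given a second 3 mpk oral dose.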

[3] = Bioavailability in rhesus monkey at 1 mg/kg, po and 0.5 mg/kg, iv; assay type: ADME, organism-based, Macaca mulatta; details: in vivo
In short: (§3)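 Single-dose PK at 1.0 mpk po and 0.5 mpk iv. Plasma compound levels measured.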

[4] = Plasma concentration in femoral artery cannulated Lewis rat at 3 mg/kg, po after 0.25 hrs; assay type: ADME, organism-based; design: dose 3 mg/kg, route oral
In short: (§4)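 Femoral artery cannulated Lewis rats (n = 3) given a single 3 mpk oral dose. PBL counts and plasma compound concentration sampled over time up to 72 h postdose. A repeat 3 mpk po challenge was given to the same animals.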

Rattus norvegicus [5] = test: Decrease in peripheral blood lymphocyte counts in femoral artery cannulated Lewis rat at 3 mg/kg, po after 0.25 hrs; assay type: functional; in short: as §4
[6] = Plasma concentration in femoral artery cannulated Lewis rat at 3 mg/kg, po after 8 hrs; assay type: ADME, organism-based; design: dose 3 mg/kg, route oral; in short: as §2
Canis familiaris = test: Plasma clearance in Beagle dog at 1 mg/kg, po and 0.5 mg/kg, iv; assay type: ADME, organism-based, Canis lupus familiaris; details: in vivo; in short: as §3
[7] = Plasma concentration in femoral artery cannulated Lewis rat at 3 mg/kg, po after 72 hrs; assay type: ADME, organism-based; design: dose 3 mg/kg, route oral; in short: as §2
Mus musculus = test: Decrease in peripheral blood lymphocytes in po dosed mouse after 3 hrs; assay type: functional
In short: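 Compound given orally to mice. Peripheral blood lymphocyte counts taken 3 h after dosing, expressed as average percent decrease in n = 3 animals versus controls (n = 3). ED50 from dose-titration.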

Rattus norvegicus [8] = test: Decrease in peripheral blood lymphocyte counts in femoral artery cannulated Lewis rat at 3 mg/kg, po after 1 hr; assay type: functional; in short: as §4
[9] = Half life in Beagle dog at 1 mg/kg, po and 0.5 mg/kg, iv; details: in vivo
[10] = Volume of distribution at steady state in rat at 2 mg/kg, po and 1 mg/kg, iv; assay type: ADME, organism-based; details: in vivo, read-out: Vdss
[11] = Plasma concentration in femoral artery cannulated Lewis rat at 3 mg/kg, po after 4 hrs; assay type: ADME, organism-based; design: dose 3 mg/kg, route oral; in short: as §2
[12] = Plasma concentration in Lewis rat at 10 mg/kg, po after 24 hrs; assay type: ADME, organism-based; design: dose 10 mg/kg, route oral; in short: as §1
[13] = molecular target: T1, Sphingosine 1-phosphate receptor 4 (Homo sapiens, UniProt O95977); test: Displacement of [33P]sphingosine 1 phosphate from human S1P4 receptor expressed in CHO cells; assay type: cell-based
T1 sequence (O95977 whole entry): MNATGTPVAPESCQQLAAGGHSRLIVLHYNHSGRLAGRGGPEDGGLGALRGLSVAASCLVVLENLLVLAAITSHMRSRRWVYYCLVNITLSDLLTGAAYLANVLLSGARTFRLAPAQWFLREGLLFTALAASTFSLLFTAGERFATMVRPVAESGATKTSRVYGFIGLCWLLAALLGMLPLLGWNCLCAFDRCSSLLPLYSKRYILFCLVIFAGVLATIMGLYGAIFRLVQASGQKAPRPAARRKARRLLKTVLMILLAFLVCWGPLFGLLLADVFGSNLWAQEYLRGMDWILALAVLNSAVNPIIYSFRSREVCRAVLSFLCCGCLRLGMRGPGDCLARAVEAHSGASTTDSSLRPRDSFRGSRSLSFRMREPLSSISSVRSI
In short: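 Competition binding with [33P]-labeled S1P on membranes of CHO cells stably expressing each human S1P receptor. Values are the mean of n = 3 determinations.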

[14] = Volume of distribution at steady state in Beagle dog at 1 mg/kg, po and 0.5 mg/kg, iv; assay type: ADME, organism-based, Canis lupus familiaris; details: in vivo, read-out: Vdss
[15] = Plasma clearance in rhesus monkey at 1 mg/kg, po and 0.5 mg/kg, iv; assay type: ADME, organism-based, Macaca mulatta; in short: as §3
[16] = molecular target: Sphingosine 1-phosphate receptor 2 (Homo sapiens, UniProt O95136); test: Displacement of [33P]sphingosine 1 phosphate from human S1P2 receptor expressed in CHO cells; assay type: cell-based
[17] = Bioavailability in rat at 2 mg/kg, po and 1 mg/kg, iv; assay type: ADME, organism-based; details: in vivo
In short: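 Rat PK at 2.0 mpk po and 1.0 mpk iv. Plasma compound levels measured.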

Rattus norvegicus [18] = test: Decrease in peripheral blood lymphocyte counts in Lewis rat at 30 mg/kg, po after 24 hrs; assay type: functional; in short: as §1

Sphingosine 1-phosphate receptor 2, sequence (O95136 whole entry): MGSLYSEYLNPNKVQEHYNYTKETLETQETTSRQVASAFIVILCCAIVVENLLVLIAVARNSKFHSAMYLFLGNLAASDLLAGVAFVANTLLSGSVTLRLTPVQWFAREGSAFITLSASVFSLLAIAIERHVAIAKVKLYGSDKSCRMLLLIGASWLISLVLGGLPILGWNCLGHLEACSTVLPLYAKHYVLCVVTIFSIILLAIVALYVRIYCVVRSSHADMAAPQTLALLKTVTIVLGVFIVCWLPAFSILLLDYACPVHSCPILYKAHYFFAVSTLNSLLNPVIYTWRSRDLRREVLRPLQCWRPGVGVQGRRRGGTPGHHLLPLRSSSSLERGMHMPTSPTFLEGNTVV

- concentration at 32 h [2]: 34 nM
- bioavailability [3]: 76%
- concentration at 0.25 h [4]: 72 nM
- concentration at 8 h [6]: 310 nM
- clearance (Canis familiaris): 2.2 mL/min/kg
- concentration at 72 h [7]: 8 nM
- half-life [9]: 9.7 h
- Vd [10]: 10 L/kg
- concentration at 4 h [11]: 320 nM
- concentration at 24 h [12]: 370 nM
- IC50 [13]: 1.6 µM (antagonist)
- Vd [14]: 1.6 L/kg
- clearance [15]: 1.5 mL/min/kg
- pIC50 [16]: < 5.00
- bioavailability [17]: 79%
Structure (SMILES): O=C(O)C1CN(Cc2ccc(OCc3cc(-c4ccccc4)c(C(F)(F)F)s3)cc2)C1
- Activity (Rattus norvegicus [1]): 78%
- Activity (Rattus norvegicus [5]): 4400 µL⁻¹
- ED50 (Mus musculus): 0.44 mg/kg
- Activity (Rattus norvegicus [8]): 3330 µL⁻¹
- Activity (Rattus norvegicus [18]): 1430 µL⁻¹
